Test results taken from the EternaBench riboswitch data.

Test system: MS2 coat protein
Test: apparent Kd, MS2 coat protein; higher = weaker binding; RNA-MaP array; FMN 200 µM where present
Summary of the method: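 The apparent Kd is the median of filtered binding-curve fits, one per cluster, to green signal normalised to red-channel RNA signal and control-cluster median Fmax. The clusters were on Illumina sequencing chips, and stalled E. coli RNA polymerase had transcribed the designs on them. Titration used SNAP-549-labelled MS2 coat protein from 0.7 or 1.5 nM, doubling to 3 µM, without and then with constant ligand, in 100 mM Tris-HCl pH 7.5, 80 mM KCl, 4 mM MgCl2, BSA, DTT, yeast tRNA and Tween-20.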

[1] = designed as: ON switch for flavin mononucleotide, no ligand
[2] = ligand present: flavin mononucleotide, designed as: ON switch for flavin mononucleotide
[3] = designed as: OFF switch for flavin mononucleotide, no ligand
[4] = ligand present: flavin mononucleotide, designed as: OFF switch for flavin mononucleotide

| Sequence | apparent Kd [1] [nM] | apparent Kd [2] [nM] | apparent Kd [3] [nM] | apparent Kd [4] [nM] |
| --- | --- | --- | --- | --- |
| GGGCCGUUGCAGAAGGCCGGCGGGCUUGGCGCCGGAGGAUAUGCAUGUGCACAUGAGGAUCACCCAUGUGCCAGCCCGGAGGGA | 6.56 | 5.9 | – | – |
| CUAUCUUAUGAGAAGGCGAUCAUGAAACAUGAUCGAGGAUAUCAUGUAAACAUGAGGAUCACCCAUGUAUGGGUAUUAUGGUAG | 175 | 57.1 | – | – |
| CUUAAGGCAGGAUAUGCUUUUUGUGACAUGAGGAUCACCCAUGUGAUGCAGUUUGGGUUUGCAGAAGGGCCUGAGU | – | – | 111 | 61.1 |
| CUAGUAUAUCAGGAUAUGAUUUUGUGUAGUUGGUCAGAAGGGAUGACAUGAGGAUCACCCAUGUUAAGGAGUGA | – | – | 122 | 146 |
| GCCUAAAGUGAGGAUAUCUAGCGCGUAAAGGCAGGAGAAGGUGCAACAUGAGGAUCACCCAUGUAGGCUGUCUA | – | – | 19.5 | 20 |
| UGCUAGAACCUAGGAUAUCCUGGGUUGGUGGUGCUUGAUGACCGGACAUGAGGAUCACCCAUGUAGGAGAAGGAGGUUGUUAAG | – | – | 60.6 | 112 |
| GUCGAAGCCGUACUGGUCGACGGUCAGGAUAUACAUGAGGAUCACCCAUGUGCUAUUGAUACUAUGUAGAAGGGACCCACCGCA | – | – | 13.3 | 19 |
| GUAGAGUAGUGAGGAUAUACGAGAUCGAUAGAUCGGCGAUCCAAUUAUACAUGAGGAUCACCCAUGUAGAAGGCACUUCUCUAC | – | – | 12.6 | 116 |
| AUUGAUGUUGAGGAUAUGCUUUUAUUUAUUAUAGCAGAAGGCGAUACAUGAGGAUCACCCAUGUUCAUGGCUUU | – | – | 11.8 | 14.9 |
| ACGUGUUAUACAGGAUAUGUAUAGGAAUAAUCAUACAGUUAUUAAUUAAUGACAGAAGGGUAAACAUGAGGAUCACCCAUGUCA | – | – | 546 | 390 |
| UCCUGAUCGAGAGGUAGGAGUGGUAGAAGGCGACCGGUGCCAGAUGACAUGAGGAUCACCCAUGUCGAGGAUAUACCACUGAAU | – | – | 7.04 | 12.1 |
| AAAUAACUAGGAUAUCGAGGCACAGACAUGAGGAUCACCCAUGUGUGGUCUUCGUGCUUACGAGAAGGAGUACGGC | – | – | 672 | 274 |
| AUUUAGAGAGGAUAUAUAUUGUGAAACAUGAGGAUCACCCAUGUAAUAAUAUGGAUGUAAAUAGAAGGCUCAUUUA | – | – | 38.1 | 34.9 |
| GAAAACAGAGGAUAUACAAAAUUGACACGAAAGGUGCAAAAACAUGAGGAUCACCCAUGUAGAAGGCUGAAGAA | – | – | 24.8 | 22 |
| AGUGUCAUCGAGAAGGCCUCAACAUGAGGAUCACCCAUGUUGCAAAAUGGGAGGAUAUCAAAACUACAGCUACGUUUCGUAGCA | 69.1 | 9.44 | – | – |
| GUGAAGUAAGGAUAUACAUGAGGAUCACCCAUGUGGAGGAAGGUGAUGGGAGUAGGUAGUAGAAGGUACGAGGA | – | – | 140 | 128 |
| AUCAGCUCGUCAGGAUAUACGUCACUGCGUCAGCAGUGUGGUAAGAUCACAUGAGGAUCACCCAUGUAGAAGGGACGAGCCGAU | – | – | 13.2 | 306 |
| CUAGCGUAUGUAGGAUAUCGGACUGUUUCAGUCUGAGAAGGACAUGAGGAUCACCCAUGUAUAGCUACGUGAGUAGCUCGCUAG | – | – | 20.4 | 32.4 |
| GGGUACAUCGGAGGAUAUCAUGUAAAUACAUGAGGAUCACCCAUGUCGAUGGAGACAUUGGAGAUUGAGAAGGCCGAUGUACCG | 156 | 219 | – | – |
| GUGAAGAUAGCAGGAUAUUUAUUUCCUACAUGAGGAUCACCCAUGUAGGUGAUCAGCCGAGUAAAGGAGAAGGGCUAUCUUUAC | 30.9 | 21.3 | – | – |
| AAAAACUCAGGAUAUAUUAUGGGACAAUGAAGGAAGAUAAAACAUGAGGAUCACCCAUGUAGAAGGGAGAAAAA | – | – | 58.5 | 67.5 |
| GUGAAGAUAGCAGGAUAUCUAUUUCCUACAUGAGGAUCACCCAUGUAGGUGAUCAGCCGAGUAAAGGAGAAGGGCUAUCUUUAC | 22.8 | 9.29 | – | – |
| UAGUAUUAGCGAGGAUAUCGUAUGUUCAAUUUUUUAUAUUGUUUACAUGAGGAUCACCCAUGUUACGAGAAGGCGCAUGGGAUU | 466 | 85.8 | – | – |
| GGAUCGAAAGUGAGGAUAUGCUGGUCCUUGGAUCAGCAGAAGGCACAUGAGGAUCACCCAUGUGUUCCCGGUCC | – | – | 19.7 | 99.8 |

| Sequence | apparent Kd [1] [nM] | apparent Kd [2] [nM] | apparent Kd [3] [nM] | apparent Kd [4] [nM] |
| --- | --- | --- | --- | --- |
| UCACAGUGUCGUUAUCCGUAGCGAACAUGAGGAUCACCCAUGUAGGAUAUGUUAUUAAACUAAUAACAGAAGGACGUUGGUCUC | – | – | 83.2 | 530 |
| UCAUUUCUGUAAGGAUAUUAAAACAUGACGAUACAUGAGGAUCACCCAUGUUAAGAAGGUACAAAUACAUAUAAUGCAAUGUUC | – | – | 15.7 | 14.8 |
| UUUAUUAGUUAGAAGGCUUGAUGAAUUACAAUGGACAUGAGGAUCACCCAUGUGUAUUCAUGUUAAGAGGAUAUAGUCAUAUAU | 30.2 | 20.2 | – | – |
| UUGGAUGUCGUAGGAUAUGUAGGAUAUUCCUACAUGAGGAUCACCCAUGUUGACAUGGAAGAAGGACAGAAGGACGAUGUCCAU | 209 | 5.03 | – | – |
| CUCAGCUCGUCAGGAUAUACGUCACUGCUUCGGCAGUGUGGUAAGAUCACAUGAGGAUCACCCAUGUAGAAGGGACGAGCUGAG | – | – | 11.5 | 245 |
| AUACAUGAGGAUCACCCAUGUAAUUAAUUAAUUAAUAAGAUCUAGGAUAUCAGCUCGAUUAGAGCUGAGAAGGAGAUCACAUGU | 24.2 | 14.6 | – | – |
| GGAAAUCAUGUAGGAUAUGCAUGGCGAAGCUACGCAGAAGGACAUGAGGAUCACCCAUGUUAUAGCGUCCGAGAAAGGAUGCAC | – | – | 38.8 | 162 |
| CAUCAGGUACGAGGAUAUCCGCGAUCUCUUCGAGGAGAAGGCGUACAUGAGGAUCACCCAUGUGGGCGAGACAGACGAAGUCUG | – | – | 114 | 59.5 |
| CCGUGAAGGACAGGAUAUGGACAUGAGGAUCACCCAUGUACAUGGGAAUAUAUACUGAAUUUAUACUAGAAGGGUUACAUAAAU | – | – | 21.8 | 19.4 |
| ACAUCGUGAGACAUGAGGAUCACCCAUGUGUGAUAGUGGGCACAGGAUAUCCAGACUUGGAAUCUGGAGAAGGGUGAUCGUUAA | 86.7 | 129 | – | – |
| CACGUCAGGAAACGGAGCGGCCAACAUGAGGAUCACCCAUGUGAGGAUAUGCCUACUAAAAGUAGGCAGAAGGCGCAAUUGGCA | – | – | 29.1 | 39.9 |
| UGGUACAUGGGAGGAUAUGGGACAUGAGGAUCACCCAUGUGAAAAUUAAAUAUGCCGAUAGGCAACUAGAAGGCCCAUGUACCU | 33.1 | 15.4 | – | – |
| ACAUGAGGAUCACCCAUGUUAAAUGAGGAUAUAUGACUGCACAUGAGGUUCACCCAUGUUCUACCGUAGAAGGUAUAAAUAAUU | 71.7 | 76.1 | – | – |
| CAGUACUGAGGAUAUACAUGAGGAUCACCCAUGUGUUCCAGCUAGGAAACUAGCAAAUGUAGAAGGCAGUACUG | – | – | 212 | 317 |
| ACUAGAAGCGUGAGAUAUCACAUGAGGAUCACCCAUGUGACGCAGGAUAUAACAAUAUCAGAAGGUUAGAAGGGUGAGCACGCC | 101 | 52.9 | – | – |
| GUCAGCUCGUGAGGAUAUACAUGUGCUGGAAACAGCAUUAUAUUUUUCACAUGAGGAUCACCCAUGUAGAAGGCACGAGCUGAU | – | – | 16.3 | 27 |
| AGCGUGGUCCACUUGGACGCCUACGAGGAUAUCCUGUCACAUGAGGAUCACCCAUGUAGGCACACGGAGAAGGCGUAGACUUAA | 25.8 | 6.8 | – | – |
| CUGAUGUUAGGAUAUCAGGCGCCCGCCACUGGCAAAGCGCAUGAGAAGGGACAUGAGGAUCACCCAUGUAGUAA | – | – | 28.2 | 47.6 |
| AGUAAGAUGCAGAAGGUGUCAGCUAGAGCUACGACAUGAGGAUCACCCAUGUACUAGAAACAGUACAAGGAUAUGCAUCUUACA | 80.2 | 8.27 | – | – |
| UCACUUCGUGAGGAUAUGCAAGGACUAUGACUGGUAGAAGGCACGACAUGAGGAUCACCCAUGUCUGUGGGUCC | – | – | 17 | 18.3 |
| UACAUUAACAUGAGGAUCACCCAUGUUGGCCAGUCUCUCACCAGAAGGCACGUAGAGUACAACAGUGAGGAUAUGGGUGACAUA | 139 | 86.1 | – | – |
| UUGAGGUGCAAGAAGGGUCACAUGAGGAUCACCCAUGUCAUGUGAAGUCUCGAGAUUUUAUGUGGAUAGGAUAUUGCACCGAAC | 203 | 113 | – | – |
| GUCUUUAAGGUAGGAUAUAGUAUGAUGGUUUAAUUAGAAGGAUCUCACAUGAGGAUCACCCAUGUAAUAGGAUUACCCAUGUAU | – | – | 60.9 | 43.4 |
| AGGUGACAUGAGGAUCACCCAUGUCAGGAUAUAUACACCGCCGGCGUGAAGCCGACGGAUAGAAGGGACAAAAU | – | – | 16.6 | 21.6 |
